Screening data: PubChem, The Scripps Research Institute Molecular Screening Center
Most compounds without a hit are left out; they make up all but 2.5% or so of the library.
PAD4 inh = blocks human protein arginine deiminase 4. inhibition, % at 6.36 µM. Q9UM07. 0.41% of 330,000 active. AID 485272. recombinant PAD4, RCA probe fluorescence polarization;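 active = percent inhibition above a cutoff equal to the mean of all tested compounds plus 3 SD, cut at about 15% in these data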;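 note: 0% = PAD4 with RCA probe and DMSO and 100% = probe without PAD4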
TDP2 inh = blocks human TDP2 phosphodiesterase activity; O95551; recombinant TDP2, T5PNP hydrolysis, p-nitrophenol absorbance 415 nm; AID 720702; inhibition, % at 12.8 µM; 0.34% of 370,000 active;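 active = inhibition above the mean of all tested compounds plus 3 SD, set per campaign, cut at about 25% in these data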;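 note: 0% = DMSO with enzyme and 100% = buffer with substrate but no TDP2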
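Material: recombinant human TDP2; quantity: TDP2 enzyme at 120 nM final; medium: Tris-HCl pH 7.5 with MgCl2; compound: single concentration, 12.8 µM nominal, with 1% DMSO; incubation: 2 h enzyme incubation at 37 °C; signal: epi absorbance; measure: percent inhibition; benchmarks: high control without enzyme, low control DMSO plus TDP2; repeats: singlicate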
GSTO1 counter = blocks human GSTO1 in RBBP9 counter-screen; P78417; AID 1974; 1.1% of 300,000 active; inhibition, % at 5.96 µM; recombinant GSTO1, activity-based probe fluorescence polarization;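 active = inhibition above the campaign mean inhibition plus 3 SD, cut at about 35% in these data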;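 note: 0% = GSTO1-1 with DMSO and 100% = wells lacking GSTO1-1 enzyme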
Target sequence (P78417 whole entry, looked up): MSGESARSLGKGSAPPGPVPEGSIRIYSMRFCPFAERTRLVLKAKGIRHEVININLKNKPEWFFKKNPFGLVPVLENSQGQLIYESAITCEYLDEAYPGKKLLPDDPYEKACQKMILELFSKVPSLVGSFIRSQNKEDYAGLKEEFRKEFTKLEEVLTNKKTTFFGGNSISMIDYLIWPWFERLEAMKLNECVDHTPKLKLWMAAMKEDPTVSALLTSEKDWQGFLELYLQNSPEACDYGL
E coli Lon inh = inhibitors of E. coli Lon protease. AID 602123. P0A9M0. 0.42% of 360,000 active. purified E. coli Lon protease, fluorescence polarization. inhibition, % at 7.94 µM; in the data active = inhibition above about 13%, passing the limit was not always enough;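 note: 0% = enzyme with probe and DMSO and 100% = no enzyme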
PRMT1 inh = blocks human protein arginine methyltransferase 1. Q99873. recombinant PRMT1, activity-based probe fluorescence polarization. inhibition, % at 2.79 µM. 1.3% of 370,000 active. AID 652257;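 active = inhibition above about 21% made by adding two undisclosed values, limit read from the data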
Target sequence (Q99873 whole entry, looked up): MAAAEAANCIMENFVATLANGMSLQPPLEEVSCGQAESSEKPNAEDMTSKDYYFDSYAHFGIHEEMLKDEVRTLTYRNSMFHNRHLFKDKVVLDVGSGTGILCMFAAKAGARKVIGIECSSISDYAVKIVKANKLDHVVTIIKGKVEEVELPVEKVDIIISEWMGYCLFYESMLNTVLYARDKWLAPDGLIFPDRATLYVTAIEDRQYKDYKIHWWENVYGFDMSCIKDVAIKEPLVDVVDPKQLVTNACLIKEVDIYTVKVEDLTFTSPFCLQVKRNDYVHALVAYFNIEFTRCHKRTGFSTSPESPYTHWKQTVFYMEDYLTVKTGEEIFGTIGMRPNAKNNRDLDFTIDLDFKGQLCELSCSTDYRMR
E coli Lon conf = E. coli Lon inhibition confirmation; shares compounds with E coli Lon inh; purified E. coli Lon, fluorescence polarization; 31% of 1,400 active; inhibition, % at 7.94 µM; in the data active = inhibition above about 16%;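 note: 0% = enzyme with probe and DMSO and 100% = no enzyme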
* marks the source's active call; other numbers are inactive results; x = no result shown; + = active, no number.

SMILES	PAD4 inh	TDP2 inh	GSTO1 counter	E coli Lon inh	PRMT1 inh	E coli Lon conf
O=C(C1CCN(S(=O)(=O)c2c(Cl)cccc2Cl)CC1)N1CCCCCCC1	-13	-17	1	18*	-3	-4
O=C(COC(=O)c1nc(Cl)ccc1Cl)Nc1ncc(Cl)cc1Cl	1	-10	-6	77*	2	-7
COc1ccc(N=NC2=C(O)CC(C)(C)CC2=O)cc1	5	-23	1	-13	-4	x
COC(=O)Cn1c(O)c(N=NC(=O)CNC(=O)c2ccc3c(c2)OCCO3)c2ccccc21	-2	-7	12	21*	3	-5
CC1(C)CC(=O)C=C(C#CC2CC2)C1	x	2	x	x	2	x
CC(=O)Nc1ccc(S(=O)(=O)NCCC(=O)Nc2ccc(C)c(Cl)c2)cc1	-3	8	0	2	1	x
NC(=O)c1ncn([C@@H]2O[C@H](CNC(=O)[C@H](N)CSCc3ccccc3)[C@@H](O)[C@H]2O)n1	x	-12	x	24*	-4	0
Cc1ccc(S(=O)(=O)NCC(=O)NCC(=O)N(C)Cc2ccc(Br)s2)cc1C	x	3	x	-4	2	x
COc1cccc(C2C(C(=O)c3ccc(C)o3)=C(O)C(=O)N2c2cc(C)on2)c1 (centres undefined)	-4	11	5	-3	4	x
COc1ccc(Cl)cc1N(CC(=O)Nc1ccccc1C(=O)N1CCCC1)S(C)(=O)=O	-3	8	2	18*	-2	-6
Cc1ccc(Cl)cc1NC(=O)CSc1sc2c(O)cc(=O)[nH]c2c1C#N	0	2	10	2	15	x
CN(C)[C@@H]1CCN(c2cccc3c2S(=O)(=O)N(C2CC2)CCCO3)C1	x	-2	x	x	0	x
O=C(Nc1ccc(N2CCOCC2)cc1)c1ccc2nc(-c3ccco3)c(-c3ccco3)nc2c1	-2	-4	0	-8	2	x
CCCNC(=S)Nc1ccc2nc(-c3ccccn3)c(-c3ccccn3)nc2c1	-2	2	-2	19*	9	-3
CCC(c1nnnn1CCOC)N(Cc1cc2cc(C)c(C)cc2[nH]c1=O)CC1CCCO1 (centres undefined)	0	-6	2	-1	9	x
COc1ccc(CN2CCNC(=O)C2CC(=O)NCc2csc(C)n2)c(F)c1 (centres undefined)	0	5	6	19*	1	4
Cc1ccc(NC(=O)N(Cc2ccc3c(c2)OCO3)Cc2cc3cc4c(cc3[nH]c2=O)OCCO4)cc1	1	2	8	15*	0	5
Nc1[nH]c(C(=O)c2ccccc2)c(-c2ccccn2)c1C(=O)c1c[nH]c2ccccc12	x	-2	x	x	1	x
Cc1cccc(C)c1NC(=O)C(c1ccnc2ccccc12)N1CCN(CCN(C)C)CC1 (centres undefined)	x	8	x	x	-1	x
CC(C)c1[nH]nc2c1C1(CCN(Cc3ccccc3)CC1)C(C#N)=C(N)O2	5	3	21	30*	12	-9
Cc1c(C(=O)N2CCN(S(=O)(=O)c3ccccc3)CC2)oc2ccc(Br)cc12	2	-6	x	35*	-5	-31
CCc1ccc(CCNC(=O)OCCCN2CCC3(CCC(C)CC3)C2=O)cc1 (centres undefined)	x	4	x	x	-1	x
COC(=O)C[C@H]1CC[C@@H]2[C@@H](COc3ccc(NC(=O)Nc4ccccc4OC)cc3C(=O)N2C)O1	x	16	x	x	4	x
Cc1cc2c(cc1C)NC(c1c(C)n(C)n(-c3ccccc3)c1=O)C1=C(CC(C)(C)CC1=O)N2 (centres undefined)	-5	13	11	20*	12	4
Cc1ccc(S(=O)(=O)NCCSc2nnnn2-c2ccccc2)cc1	-8	0	7	-5	1	x
SMILES	PAD4 inh	TDP2 inh	GSTO1 counter	E coli Lon inh	PRMT1 inh	E coli Lon conf
CCC1Oc2ccc(C)cc2N(CC(=O)NCc2cccs2)C1=O (centres undefined)	1	7	7	2	6	x
CN(C)c1ccc(C(=S)N2CCCCC2)cc1	0	1	4	46*	-1	5
O=S(=O)(c1ccc(CN2CCOCCOCCN(Cc3ccc(S(=O)(=O)C(F)(F)F)cc3)CCOCC2)cc1)C(F)(F)F	x	0	x	x	-3	x
COc1ccccc1NC(=O)CSc1nccc(=O)[nH]1	-15	x	10	1	x	x
O=C1CCN(S(=O)(=O)c2ccc(Cl)cc2)CC1	13	10	11	4	1	x
Cc1cc(C=O)c(O)cc1O	2	11	21	37*	-3	-5
O=C(O)CCN1C(=O)C2C3CC(C2C1=O)C1C(c2ccccc2)c2sc(=O)n(-c4ccccc4)c2SC31 (centres undefined)	1	-8	-6	5	3	x
Cc1ccc(S(=O)(=O)N2CCc3cc4c(cc3C2C)OCCCO4)cc1 (centres undefined)	2	-5	-2	18*	4	2
CN(C)S(=O)(=O)c1ccc(Cl)c(C(=O)NNC(=O)Cc2nc3ccccc3n2C)c1	-4	-2	x	+	4	3
COC(=O)C1=C(C)NC2=C(C(=O)CCC2)C1c1ccc(-c2ccsc2C(=O)OC)o1 (centres undefined)	0	-9	-7	18*	1	-27
COc1cc([N+](=O)[O-])ccc1NC(=O)CN1CCc2cc(OC)c(OC)cc2C1	x	-2	x	42*	1	6
OCC1(Cc2cccc(C(F)(F)F)c2)CCN(Cc2cc3ccccc3o2)CC1	2	2	13	12*	-2	-7
c1ccc(CSc2nnnn2-c2ccc3c(c2)OCCO3)nc1	-1	-12	4	30*	-1	-4
Brc1ccc(-c2cnnc(N3CCCC3)n2)cc1	5	3	-7	22*	3	-8
O=C(O)c1ccc(-c2nc3ccccc3s2)o1	-2	-2	3	-3	5	x
Cc1sc(NC(=O)CSc2ncn(-c3ccccc3)n2)nc1-c1ccccc1	2	-11	-4	-8	4	x
COCC#Cc1ccc(CC[C@H]2O[C@H]3CC[C@@H](CO)O[C@H]3C[C@H]2n2cc(C3CC3)nn2)cc1	x	-3	x	x	-3	x
COc1ccc(OC)c(C(=O)COC(=O)c2cc(C)oc2C)c1	-4	5	15	27*	0	-7
Cc1ccc(OCC(=O)Sc2ccc(C)cc2)cc1	-3	-9	2	5	20	x
CCOc1ccccc1NC(=O)Nc1ccc(OC)nc1	x	-8	x	22*	14	16*
CCN1CCN(C(=O)CSCc2nc(-c3ccc(OC)c(OC)c3)oc2C)CC1	0	4	1	15*	0	7
CCNC(=S)NS(=O)(=O)c1ccccc1	-3	5	1	-6	2	x
COc1ccc(NC(=O)CN(C)C(=O)/C=C/c2ccc(OCc3ccccc3)cc2)cc1	-4	-2	-3	19*	4	-8
